Results taken from publication PMC3313684 (Journal of Natural Products, 2012).
≈ marks a conversion by molar mass, not a printed value. Read-outs that look alike come from different tables or passages of the source.

Assays:
Micrococcus luteus [1] = settings: previously shown; cited from earlier work
Neisseria gonorrhoeae [2] = settings: previously shown; cited from earlier work
SW1736 cells = test: Anaplastic thyroid carcinoma cell line inhibition, SW1736; assay type: cell-based, human
tubulin = test: Inhibition of [3H]colchicine binding to tubulin; settings: 10 μM compound, 1.0 μM tubulin, 5.0 μM [3H]colchicine
[3] = tested on: human umbilical vein endothelial cells (HUVEC); test: HUVEC Matrigel cord formation assay; assay type: cell-based; settings: 0.001 μg/mL, 24 h
Micrococcus luteus [4] = test: Antimicrobial susceptibility, Micrococcus luteus; assay type: cell-based; settings: read-out: MIC Micrococcus luteus
Procedure, shortened: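 Broth microdilution susceptibility to an established standard for aerobic bacteria, strain Presque Isle 456. Test compound was reconstituted in a small volume of sterile DMSO and diluted in medium just before the assay. MIC was the lowest concentration that stopped all visible growth (optically clear). Assays were repeated on separate days.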

KAT-4 cells = test: Anaplastic thyroid carcinoma cell line inhibition, KAT-4; assay type: cell-based, human; settings: for GI50: Homo sapiens, KAT-4, read-out: KAT-4 GI50
Procedure, shortened: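 Growth inhibition by the NCI sulforhodamine B method. Cells were plated in RPMI1640 with 5% fetal bovine serum and grown 24 h. Serial dilutions of test compound were then added for 48 h. Plates were fixed with trichloroacetic acid, stained with sulforhodamine B and read by plate reader. GI50 is the concentration giving a 50% drop in net protein increase, calculated from optical density data.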

Neisseria gonorrhoeae [5] = test: Antimicrobial susceptibility, Neisseria gonorrhoeae; assay type: cell-based; settings: for MIC: Neisseria gonorrhoeae, read-out: MIC Neisseria gonorrhoeae; for MIC Neisseria gonorrhoeae: broth microdilution
Procedure, shortened: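 Neisseria gonorrhoeae ATCC 49226 tested by broth microdilution following standard bacterial dilution guidelines. MIC taken as the lowest concentration inhibiting all visible growth (optically clear). Assays repeated on separate days.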

## COc1ccc(/C=C\c2cc(OC)c(OC)c(OC)c2)cc1O [1a, combretastatin A-4]
Micrococcus luteus [1]
  MIC Micrococcus luteus: 25-100 μg/disk
Neisseria gonorrhoeae [2]
  MIC Neisseria gonorrhoeae: 25-100 μg/disk

## COc1ccc(/C=C\c2cc(OC)c(OC)c(OC)c2)cc1OP(=O)([O-])[O-].[Na+].[Na+] [1b, fosbretabulin]
Micrococcus luteus [1]
  MIC Micrococcus luteus: 25-100 μg/disk
Neisseria gonorrhoeae [2]
  MIC Neisseria gonorrhoeae: 25-100 μg/disk

## COc1ccc(/C=C\c2cc(I)c(OC)c(OC)c2)cc1O [9a, 3-Iodo-4,4′,5-trimethoxy-3′-hydroxy-Z-stilbene]
SW1736 cells
  times less active against the SW1736 line than against KAT-4: 100 ×
tubulin
  inhibition of colchicine binding to tubulin, % inhibition ± SD: 100 ± 0.8%
[3]
  cord lengths and junction numbers: markedly reduced
Micrococcus luteus [4]
  MIC: 2 to 4 µg/mL (≈ 4.85 to 9.7 µM)

## COc1ccc(/C=C\c2cc(I)c(OC)c(I)c2)cc1O [9c, 3,5-Diiodo-4,4′-dimethoxy-3′-hydroxy-Z-stilbene]
KAT-4 cells
  GI50: 0.039 to 0.063 µg/mL (≈ 0.0768 to 0.124 µM)
SW1736 cells
  times less active against the SW1736 line than against KAT-4: 100 ×
tubulin
  inhibition of colchicine binding to tubulin, % inhibition ± SD: 100 ± 0.3%
[3]
  cord lengths and junction numbers: markedly reduced
Micrococcus luteus [4]
  MIC: 4 to 16 µg/mL (≈ 7.87 to 31.5 µM)

## COc1ccc(/C=C\c2cc(I)c(OC)c(OC)c2)cc1OP(=O)([O-])[O-].[K+].[K+] [11a, Potassium 3-Iodo-4,4′,5-trimethoxy-Z-stilbene 3′-O-phosphate]
KAT-4 cells
  GI50: 0.37 to 0.43 µg/mL

## COc1ccc(/C=C\c2cc(I)c(OC)c(I)c2)cc1OP(=O)([O-])[O-].[K+].[K+] [12a, Potassium 3,5-Diiodo-4,4′dimethoxy-Z-stilbene 3′-O-phosphate]
KAT-4 cells
  GI50: 0.38 to 0.44 µg/mL
KAT-4 cells; KAT-4
  times less inhibitory than the phenols 9a and 9c: 10 ×
Neisseria gonorrhoeae [5]
  MIC: 0.5 to 4 µg/mL

## COc1ccc(/C=C\c2cc(I)c(OC)c(I)c2)cc1OP(=O)([O-])[O-].[Na+].[Na+] [12b, Sodium 3,5-Diiodo-4,4′-dimethoxy-Z-stilbene 3′-O-phosphate]
Neisseria gonorrhoeae [5]
  MIC: 32 to 64 µg/mL

## COc1ccc(/C=C\c2cc(I)c(OC)c(I)c2)cc1OP(=O)([O-])[O-].[Li+].[Li+] [12c, Lithium 3,5-Diiodo-4,4′-dimethoxy-Z-stilbene 3′-O-phosphate]
Neisseria gonorrhoeae [5]
  MIC: 0.5 to 2 µg/mL

## C1COCCN1.COc1ccc(/C=C\c2cc(I)c(OC)c(I)c2)cc1OP(=O)(O)O [12d, Morpholine 3,5-Diiodo-4,4′-dimethoxy-Z-stilbene 3′-O-phosphate]
Neisseria gonorrhoeae [5]
  MIC Neisseria gonorrhoeae: < 0.5 µg/mL

## Glycine-OMe 3,5-Diiodo-4,4′-dimethoxy-Z-stilbene 3′-O-phosphate [12f]
Neisseria gonorrhoeae [5]
  MIC Neisseria gonorrhoeae: <0.5 to 1 µg/mL

## Morpholine 3-Iodo-4,4′,5-trimethoxy-Z-stilbene 3′-O-phosphate [11d]
Neisseria gonorrhoeae [5]
  MIC Neisseria gonorrhoeae: 16 to 32 µg/mL

## Piperdine 3,5-Diiodo-4,4′-dimethoxy-Z-stilbene 3′-O-phosphate [12e]
Neisseria gonorrhoeae [5]
  MIC Neisseria gonorrhoeae: < 0.5 µg/mL

## Tris 3,5-Diiodo-4,4′dimethoxy-Z-stilbene 3′-O-phosphate [12h]
Neisseria gonorrhoeae [5]
  MIC Neisseria gonorrhoeae: <0.5 to 2 µg/mL

## Tris 3-Iodo-4,4′,5-trimethoxy-Z-stilbene 3′-O-phosphate [11h]
Neisseria gonorrhoeae [5]
  MIC Neisseria gonorrhoeae: 32 to 64 µg/mL

## Tryptophan-OMe 3,5-Diiodo-4,4′-dimethoxy-Z-stilbene 3′-O-phosphate [12g]
Neisseria gonorrhoeae [5]
  MIC Neisseria gonorrhoeae: < 0.5 µg/mL

## Tryptophan-OMe 3-Iodo-4,4′,5-trimethoxy-Z-stilbene 3′-O-phosphate [11g]
Neisseria gonorrhoeae [5]
  MIC Neisseria gonorrhoeae: 4 to 8 µg/mL
